# According to ChEMBL document CHEMBL4011629, “New Disubstituted Quindoline Derivatives Inhibiting Burkitt's Lymphoma Cell Proliferation by Impeding c-MYC Transcription” (J Med Chem, 2017):
# The source made the active and inactive calls. The rule behind the calls is not given here.
# Legend:
# [1] = Stabilization of 5'-FAM/3'-TAMRA labeled c-Myc Pu22 G-quadruplex DNA (unknown origin) assessed as change in melting temperature at 2 uM by FRET assay
# Summary of the method: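 FRET melting of FAM/TAMRA-labelled FPu22T (0.2 μM) in 10 mM Tris-HCl pH 7.4 with 2 mM KCl, ligand 2 μM, in a real-time PCR machine. Excitation 470 nm, emission 530 nm, read every 1 °C from 37 to 99 °C after 30 s hold at each step; ΔTm versus probe alone.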
# [2] = Stabilization of c-Myc Pu27 G-quadruplex DNA (unknown origin) assessed as induction of parallel G-quadruplex formation in absence of K+ ions by CD spectroscopic analysis
# Summary of the method: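 CD spectra: Pu27 at 5 μM in 10 mM Tris-HCl pH 7.4 without or with 100 mM KCl, annealed 95 °C 5 min, slow-cooled, kept at 4 °C overnight, with ligand. Scanned 230–400 in a 4 mm quartz cuvette, 1 nm bandwidth and step, 0.5 s/point; buffer baseline subtracted.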
# [3] = Binding affinity to 5'-FAM labeled c-Myc Pu27 G-quadruplex DNA (unknown origin) in presence of K+ ions by MST analysis
# Summary of the method: (§1)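 The DNA was annealed at 95 °C for 5 min, slowly cooled and held at 4 °C overnight. Ligand was run as a 12-point series, 0–20 μM for Pu27 and up to 200 μM for duplex. MST was measured, and KD was fitted to a Hill model from three replicates.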
# [4] = Binding affinity to 5'-FAM labeled duplex DNA (unknown origin) by MST analysis; summary of the method: as §1
# [5] = Stabilization of c-Myc Pu27 G-quadruplex DNA (unknown origin) assessed as induction of parallel G-quadruplex formation in absence of K+ ions by CD spectroscopic analysis
# [6] = Selectivity ratio of Kd for 5'-FAM labeled duplex DNA (unknown origin) to Kd for 5'-FAM labeled c-Myc Pu27 G-quadruplex DNA (unknown origin)
# Summary of the method: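 MST binding: FAM-Pu27 or FAM-duplex oligo at 10 μM in 10 mM Tris-HCl pH 7.4 with 150 mM KCl, annealed 95 °C 5 min, slow-cooled, held 4 °C overnight. Ligand titrated as a 12-point series, 0–20 μM for G4 or up to 200 μM for duplex. KD fitted with Hill model; three replicates.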
# Raji = assay: Antiproliferative activity against human Raji cells after 48 hrs by MTT assay; type: functional, cell-based
# Summary of the method: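 RAJI cells were seeded at 5 × 10^3 cells per well and treated for 48 h, with a DMSO-matched control. MTT at 0.5 mg/mL was added for 4 h at 37 °C, followed by overnight lysis at 37 °C and absorbance at 570 nm. Each assay was done in triplicate. IC50 came from the dose-dependent percentage survival versus the control.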
# [7] = Inhibition of NM23-H2 binding to 5'-FAM labeled c-Myc Pu27 G-quadruplex DNA (unknown origin) at 10 uM preincubated for 1 hr followed by NM23-H2 addition by electrophoretic mobility shift assay relative to control
# Summary of the method: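 Annealed labeled Pu27 (1.5 μM) preincubated 1 h at 25 °C with 10 μM ligand or 5% DMSO. Recombinant His-tagged NM23-H2 (0.5 μM, E. coli BL21, nickel-purified) then added for 1 h at 37 °C. Complexes resolved on 5% native polyacrylamide gel in 0.5× TBE at 4 °C. Inhibition taken as loss of complex band intensity versus no-compound band set at 100%. Run three times.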
# Homo sapiens [8] = species: Homo sapiens; assay: Stabilization of c-Myc G-quadruplex DNA in human Raji cells assessed as decrease in amplification of exon-1 at 1 uM after 12 hrs by RT-PCR method; type: cell-based
# Summary of the method: (§2)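 Cells treated 12 h with compound at various concentrations, untreated cells as control. Total RNA (2 μg) reverse-transcribed with oligo dT18 and M-MLV (42 °C 1 h). c-MYC exons 1 and 2, NM23-H2 and β-actin amplified by real-time PCR, products checked on 1% agarose gel. Three independent repeats, mean ± SEM, two-tailed unpaired t test versus untreated.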
# Homo sapiens [9] = species: Homo sapiens; assay: Effect on c-Myc DNA translocated chromosome product in human Raji cells assessed as decrease in amplification of exon-2 at 1 uM after 12 hrs by RT-PCR method; type: cell-based; summary of the method: as §2
# Homo sapiens [10] = species: Homo sapiens; assay: Stabilization of c-Myc G-quadruplex DNA in human CA46 cells assessed as decrease in amplification of exon-1 at 1 uM after 12 hrs by RT-PCR method; type: cell-based; summary of the method: as §2
# Homo sapiens [11] = species: Homo sapiens; assay: Effect on c-Myc DNA translocated chromosome product in human CA46 cells assessed as decrease in amplification of exon-2 at 1 uM after 12 hrs by RT-PCR method; type: cell-based; summary of the method: as §2
SMILES,ΔTm [1] [°C],Activity [2],Activity [3],Activity [4],Activity [5],Kd [3] [nM],Selectivity ratio [6],IC50 (Raji) [nM],Activity [1],inhibition [7],Activity (Homo sapiens [8]),Activity (Homo sapiens [9]),Activity (Homo sapiens [10]),Activity (Homo sapiens [11])
CN1CCN(CCNC(=O)COc2ccc3oc4c(NCCN5CCN(C)CC5)c5ccccc5[n+](C)c4c3c2)CC1,13.5 to 36.7,Active,Active,Active,Active,–,–,–,–,–,–,–,–,–
CN(C)CCNc1c2ccccc2nc2c1oc1ccc(OCCN(C)C)cc12,13.5 to 36.7,Active,–,–,Active,1300 to 4900,2.5 to 10.1,1000 to 4000,–,–,–,–,–,–
CN(C)CCCNc1c2ccccc2nc2c1oc1cc(OCCN(C)C)ccc12,22.1 to 25.2,Active,–,–,Active,1300 to 4900,2.5 to 10.1,1000 to 4000,–,–,–,–,–,–
C[n+]1c2ccccc2c(NCCN2CCCCC2)c2oc3ccc(OCC(=O)NCCN4CCCCC4)cc3c21,30,Active,Active,Active,Active,–,–,–,–,–,–,–,–,–
CN(C)CCCNc1c2ccccc2nc2c1[nH]c1ccccc12,–,–,–,–,–,7800,1.02,–,Active,Active,Active,Active,Active,Active
C[n+]1c2ccccc2c(NCCCN2CCCCC2)c2oc3ccc(OCC(=O)NCCCN4CCCCC4)cc3c21,35.2,Active,Active,Active,Active,–,–,–,–,–,–,–,–,–
CN(C)CCCNc1c2ccccc2[n+](C)c2c1oc1ccc(OCCC[N+](C)(C)C)cc12,33.1 to 36.7,Active,Active,Active,Active,–,–,–,–,–,–,–,–,–
CN(C)CCCNc1c2ccccc2nc2c1oc1c(OCCCN(C)C)cccc12,13.5,Active,–,–,Active,1300 to 4900,2.5 to 10.1,1000 to 4000,–,–,–,–,–,–
C[n+]1c2ccccc2c(NCCCN2CCOCC2)c2oc3ccc(OCC(=O)NCCCN4CCOCC4)cc3c21,36.1,Active,Active,Active,Active,–,–,–,–,–,–,–,–,–
CN(C)CCCNc1c2ccccc2nc2c1oc1ccc(OCCCN(C)C)cc12,22.1 to 25.2,Active,–,–,Active,1300 to 4900,2.5 to 10.1,1000 to 4000,–,–,–,–,–,–
CN(C)CCCNc1c2ccccc2nc2c1oc1ccc(OCCN(C)C)cc12,22.1 to 25.2,Active,–,–,Active,1300 to 4900,2.5 to 10.1,1000 to 4000,–,–,–,–,–,–
CN(C)CCCNc1c2ccccc2nc2c1oc1cc(OCCCN(C)C)ccc12,22.1 to 25.2,Active,–,–,Active,1300 to 4900,2.5 to 10.1,1000 to 4000,–,–,–,–,–,–
CN(C)CCCNC(=O)COc1ccc2oc3c(NCCCN(C)C)c4ccccc4nc3c2c1,21.2,Active,Active,–,Active,–,2.9 to 9.7,1000 to 4000,–,–,–,–,–,–
O=C(COc1ccc2oc3c(NCCN4CCCCC4)c4ccccc4nc3c2c1)NCCN1CCCCC1,13.5 to 36.7,Active,Active,–,Active,–,2.9 to 9.7,1000 to 4000,–,–,–,–,–,–
C[n+]1c2ccccc2c(NCCN2CCOCC2)c2oc3ccc(OCC(=O)NCCN4CCOCC4)cc3c21,28.4,Active,Active,Active,Active,–,–,–,–,–,–,–,–,–
CN(C)CCCNc1c2ccccc2[n+](C)c2c1oc1ccc(OCC3CC[N+](C)(C)CC3)cc12,33.1 to 36.7,Active,Active,Active,Active,–,–,–,–,–,–,–,–,–
CN(C)CCCNc1c2ccccc2nc2c1oc1c(OCCN(C)C)cccc12,18.6,Active,–,–,Active,1300 to 4900,2.5 to 10.1,1000 to 4000,–,–,–,–,–,–
CN(C)CCCNc1c2ccccc2[n+](C)c2c1oc1ccc(OCC[N+](C)(C)C)cc12,33.1 to 36.7,Active,Active,Active,Active,–,–,–,–,–,–,–,–,–

# More lines, main results first:
ΔTm [1] [°C],Activity [2],Activity [3],Activity [4],Activity [5],Kd [3] [nM],Selectivity ratio [6],IC50 (Raji) [nM],SMILES,Activity [1],inhibition [7],Activity (Homo sapiens [8]),Activity (Homo sapiens [9]),Activity (Homo sapiens [10]),Activity (Homo sapiens [11])
13.5 to 36.7,Active,–,Active,Active,800,–,–,CCN(CC)CCNC(=O)COc1ccc2oc3c(NCCN(CC)CC)c4ccccc4[n+](C)c3c2c1,–,–,–,–,–,–
33.1 to 36.7,Active,Active,Active,Active,–,–,–,CN(C)CCNc1c2ccccc2[n+](C)c2c1oc1ccc(OCC[N+](C)(C)C)cc12,–,–,–,–,–,–
13.5 to 36.7,Active,Active,–,Active,–,2.9 to 9.7,1000 to 4000,CCN(CC)CCNC(=O)COc1ccc2oc3c(NCCN(CC)CC)c4ccccc4nc3c2c1,–,–,–,–,–,–
35.6,Active,Active,Active,Active,–,–,–,CN(C)CCCNC(=O)COc1ccc2oc3c(NCCCN(C)C)c4ccccc4[n+](C)c3c2c1,–,–,–,–,–,–
13.5 to 36.7,Active,Active,Active,Active,–,–,–,CN(C)CCCCNC(=O)COc1ccc2oc3c(NCCCCN(C)C)c4ccccc4[n+](C)c3c2c1,–,–,–,–,–,–
13.5 to 36.7,Active,Active,Active,Active,–,–,–,CN(C)CCNC(=O)COc1ccc2oc3c(NCCN(C)C)c4ccccc4[n+](C)c3c2c1,–,–,–,–,–,–
13.5 to 36.7,Active,–,Active,Active,700,–,–,CCN(CC)CCCNC(=O)COc1ccc2oc3c(NCCCN(CC)CC)c4ccccc4[n+](C)c3c2c1,–,–,–,–,–,–
13.5 to 36.7,Active,Active,–,Active,–,2.9 to 9.7,1000 to 4000,CN(C)CCNC(=O)COc1ccc2oc3c(NCCN(C)C)c4ccccc4nc3c2c1,–,–,–,–,–,–
13.5 to 36.7,Active,Active,–,Active,–,2.9 to 9.7,1000 to 4000,CCN(CC)CCCNC(=O)COc1ccc2oc3c(NCCCN(CC)CC)c4ccccc4nc3c2c1,–,–,–,–,–,–
